Among the data in ChEMBL document CHEMBL3046885, “Toxicity of (+)- and (-)-gossypol to the plant pathogen, Rhizoctonia solani” (2002) are LD100 and EC50 values, retold here.

Values joined by “and” are separate entries in the source; they are usually repeats but may differ in a detail not shown here. Equal values may be shown once. Bounds are passed on as bounds.

Test [1] has as its system Rhizoctonia solani. In words: Antifungal activity against Rhizoctonia solani J-1 after 4 to 5 days. Type of test: functional. Put shortly: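 Mycelial suspension of strain J-1 (grown 3-4 days at 26-28 °C in potato dextrose broth with rifampicin, macerated in buffered defined medium, pH 6.3, 125 mM glucose). Mixed 1:1 with compound in medium/DMSO; 12 wells per concentration, DMSO controls. Incubated 48 h at 26-28 °C in dark, then plated on PDA and scored visually after 4-5 days. LD100 is the lowest concentration giving no growth. At least three assays.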

In test [2] the test system is Rhizoctonia solani. In words: Antifungal activity against Rhizoctonia solani J-1 after 72 hr by turbimetric assay. Type of test: functional. Particulars: read-out: ED50 (the source's name). Summed up:
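Sieved macerated mycelium of strain J-1 was held 10 h in buffered defined medium (pH 6.3, 125 mM glucose), then mixed 1:1 with compound in medium/DMSO. Ten wells per concentration; DMSO control. Incubated at 26-28 °C in dark. OD750 was read from 72 h, every 12 h, until control OD reached 0.065-0.100. ED50 came from fractional effect versus concentration. Three plates per experiment, at least four experiments.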

Regarding `COc1c(C)cc2c3c(c(O)c(O)c(C(C)C)c13)CO2` [DESOXHEMIGOSSYPOL-6-METHYL ETHER], in the test on Rhizoctonia solani [1], the LD100 worked out at 40 µM. The EC50 in the test on Rhizoctonia solani [2] (Rhizoctonia solani, J-1, 72 h) was 2.52 µM.
Take `Cc1cc2c3c(c(O)c(O)c(C(C)C)c3c1)CO2` [DESOXYHEMIGOSSYPOL]: the LD100 with Rhizoctonia solani [1] was determined as 41 µM. Besides, in the test with Rhizoctonia solani [2] (Rhizoctonia solani, J-1, 72 h), the EC50 turned out to be 3.52 µM.
As for `Cc1cc(O)c2c(C=O)c(O)c(O)c(C(C)C)c2c1` [HEMIGOSSYPOL], the LD100 in the test on Rhizoctonia solani [1] is 77 µM. For the same molecule, the EC50 with Rhizoctonia solani [2] (Rhizoctonia solani, J-1, 72 h) turned out to be 21.4 µM.
Turning to `CC1=Cc2cccc(C)c2C(=O)C1=O` [O-HIBISCANONE], in the test with Rhizoctonia solani [1], the LD100 came to 27 µM. In addition, the EC50 in the test on Rhizoctonia solani [2] (Rhizoctonia solani, J-1, 72 h) amounted to 3.76 µM.
With `Cc1cc2c(C(C)C)c(O)c(O)c(C=O)c2c(O)c1-c1c(C)cc2c(C(C)C)c(O)c(O)c(C=O)c2c1O` [GOSSYPOL], in the test with Rhizoctonia solani [1], the LD100 is greater than 106 µM. The EC50 in the test with Rhizoctonia solani [2] (Rhizoctonia solani, J-1, 72 h) was 25.1 µM; with Rhizoctonia solani [2], 24.3 µM and 23.9 µM.
`COc1cc(O)c2c(C=O)c(O)c(O)c(C(C)C)c2c1` [HEMIGOSSYPOL-6-METHYL ETHER]: the LD100 in the test with Rhizoctonia solani [1] stood at 55 µM. Moreover, the EC50 with Rhizoctonia solani [2] (Rhizoctonia solani, J-1, 72 h) came to 13.1 µM.
